Active and inactive are the calls of the source. No cut-off for these calls is given here.
Tests used:
[1] = tested on: MDA-MB-231; assay: Antitumor activity against human MDA-MB-231 cells xenografted in SCID mouse assessed as inhibition of tumor growth at 20 mg/kg, ip dosed once daily for 5 days per week for 28 days; format: functional; details: MDA-MB-231, ip, in the assay text read “athymic nude mouse” for “SCID mouse”, route intraperitoneal, read-out: TGI
Outline: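 Athymic nude female mice with subcutaneous MDA-MB-231 tumors (10 × 10⁶ cells; ~100 mm³ at randomization, n = 6/group) dosed ip once daily, 5 days/week for 28 days, in 40% β-cyclodextrin/ddH₂O; vehicle controls. %T/C computed as median tumor volume treated vs control at day 28 × 100. Body weight monitored.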

[2] = tested on: MDA-MB-231; assay: Growth inhibition of human MDA-MB-231 cells at 10 uM by MTT assay; format: functional; details: read-out: GI
[3] = tested on: MCF7; assay: Growth inhibition of human MCF7 cells at 10 uM by MTT assay; format: functional; details: read-out: GI
[4] = Growth inhibition of human SKBR3 cells at 10 uM by MTT assay; format: functional; details: SK-BR-3, read-out: GI
[5] = tested on: MDA-MB-468; assay: Growth inhibition of human MDA-MB-468 cells at 10 uM by MTT assay; format: functional; details: read-out: GI
[6] = tested on: LNCaP; assay: Reduction in fAR protein expression in human LNCAP cells at 0.6 uM to 20 uM after 24 hrs by SDS-PAGE and Western blotting method; format: functional, cell-based
Outline: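 LNCaP cells were treated for 24 h across 0.6–20 μM, with vehicle (DMSO) controls. Equal protein from lysates was run on SDS–PAGE and immunoblotted for fAR, Mnk1/2, peIF4E, cyclin D1 and cleaved PARP. Blots were reprobed for β-actin as loading control.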

[7] = tested on: PC-3; assay: Inhibition of cell migration of human PC3 cells at 5 uM after 24 hrs by wound healing assay; format: functional, cell-based
Outline: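 Cells (5 × 10⁵ per well) grown to confluence, monolayer scratched at time zero, then exposed to 5 μM for 24 h; initial and final wounds photographed at 100×.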

[8] = tested on: MDA-MB-468; assay: Reduction in Mnk2 protein expression in human MDA-MB-468 cells at 0.63 uM to 20 uM after 24 hrs by SDS-PAGE and Western blotting method; format: functional, cell-based
Outline: (§1)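 Breast cancer cells in RPMI 1640 with 10% FBS treated 24 h at indicated concentrations, DMSO vehicle control; equal protein loaded on SDS–PAGE and immunoblotted for Mnk1, Mnk2, peIF4E, eIF4E and cleaved PARP; blots reprobed for GAPDH as loading control.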

[9] = tested on: LNCaP; assay: Reduction in Mnk2 protein expression in human LNCAP cells at 0.6 uM to 20 uM after 24 hrs by SDS-PAGE and Western blotting method; format: functional, cell-based
Outline: (§2)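 LNCaP cells (RPMI 1640, 10% FBS) exposed 24 h to 0.6–20 μM, DMSO vehicle control; equal protein on SDS–PAGE, immunoblotted for fAR, Mnk1/2, peIF4E, cyclin D1 and cleaved PARP; β-actin reprobe for loading.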

[10] = tested on: MCF7; assay: Effect on total eIF4E protein expression in human MCF7 cells at 0.63 uM to 20 uM after 24 hrs by SDS-PAGE and Western blotting method; format: functional, cell-based; outline: as §1
[11] = molecular target: T1, Androgen receptor (Homo sapiens) (UniProt P10275); details: LNCaP, at 10 µM
T1 sequence (whole entry): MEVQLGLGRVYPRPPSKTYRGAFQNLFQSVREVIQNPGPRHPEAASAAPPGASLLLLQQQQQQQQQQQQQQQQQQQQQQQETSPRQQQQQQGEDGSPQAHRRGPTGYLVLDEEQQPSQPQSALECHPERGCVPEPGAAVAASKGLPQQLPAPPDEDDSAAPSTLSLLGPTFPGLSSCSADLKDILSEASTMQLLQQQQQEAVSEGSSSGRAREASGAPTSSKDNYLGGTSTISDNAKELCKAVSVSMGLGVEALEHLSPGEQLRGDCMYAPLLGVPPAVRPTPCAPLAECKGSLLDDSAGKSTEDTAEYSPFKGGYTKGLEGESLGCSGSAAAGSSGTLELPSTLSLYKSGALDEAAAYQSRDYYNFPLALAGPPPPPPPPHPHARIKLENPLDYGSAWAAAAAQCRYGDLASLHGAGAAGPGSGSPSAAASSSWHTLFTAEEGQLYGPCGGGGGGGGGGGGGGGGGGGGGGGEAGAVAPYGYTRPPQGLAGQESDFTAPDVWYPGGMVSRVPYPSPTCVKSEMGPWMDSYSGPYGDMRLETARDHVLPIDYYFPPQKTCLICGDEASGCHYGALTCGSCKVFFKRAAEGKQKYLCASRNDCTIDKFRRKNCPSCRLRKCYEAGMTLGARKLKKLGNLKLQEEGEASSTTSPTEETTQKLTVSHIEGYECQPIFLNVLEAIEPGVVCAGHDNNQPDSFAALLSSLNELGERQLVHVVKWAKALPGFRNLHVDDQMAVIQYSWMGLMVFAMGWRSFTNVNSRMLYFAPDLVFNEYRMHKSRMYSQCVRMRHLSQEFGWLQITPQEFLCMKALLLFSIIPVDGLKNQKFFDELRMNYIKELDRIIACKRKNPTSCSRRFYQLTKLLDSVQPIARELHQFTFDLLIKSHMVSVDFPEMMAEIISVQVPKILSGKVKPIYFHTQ

[12] = tested on: LNCaP; assay: Induction of apoptosis in human LNCAP cells assessed as increase in c-PARP formation at 0.6 uM to 20 uM after 24 hrs by SDS-PAGE and Western blotting method; format: functional, cell-based; outline: as §2
[13] = tested on: MCF7; assay: Reduction in Mnk2 protein expression in human MCF7 cells at 0.63 uM to 20 uM after 24 hrs by SDS-PAGE and Western blotting method; format: functional, cell-based; outline: as §1
[14] = tested on: MCF7; assay: Growth inhibition of human MCF7 cells by MTT assay; format: functional
Outline: (§3)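 Cells grown in RPMI 1640 with 10% FBS, plated at 2500 cells/well, treated across a dose range; growth read by MTT. GI50 taken from dose–response curves by nonlinear regression, at least three independent experiments.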

[15] = tested on: LNCaP; assay: Growth inhibition of human LNCAP cells by MTT assay; format: functional; outline: as §3
[16] = tested on: MCF7; assay: Reduction in Mnk1 protein expression in human MCF7 cells at 0.63 uM to 20 uM after 24 hrs by SDS-PAGE and Western blotting method; format: functional, cell-based; outline: as §1
[17] = tested on: MDA-MB-231; assay: Reduction in peIF4E protein expression in human MDA-MB-231 cells at 0.63 uM to 20 uM after 24 hrs by SDS-PAGE and Western blotting method; format: functional, cell-based
Outline: (§4)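 MCF-7, MDA-MB-231 and MDA-MB-468 cells, kept in RPMI 1640 with 10% FBS, were exposed for 24 h to a range of concentrations, with DMSO vehicle controls. Equal protein from lysates was separated by SDS–PAGE and probed for Mnk1, Mnk2, peIF4E, eIF4E and cPARP. GAPDH reprobing served as loading control.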

[18] = tested on: MDA-MB-468; assay: Growth inhibition of human MDA-MB-468 cells by MTT assay; format: functional; outline: as §3
[19] = tested on: MDA-MB-468; assay: Induction of apoptosis in human MDA-MB-468 cells assessed as increase in c-PARP formation at 0.63 uM to 20 uM after 24 hrs by SDS-PAGE and Western blotting method; format: functional, cell-based; outline: as §1
[20] = tested on: MDA-MB-231; assay: Reduction in Mnk2 protein expression in human MDA-MB-231 cells at 0.63 uM to 20 uM after 24 hrs by SDS-PAGE and Western blotting method; format: functional, cell-based; outline: as §1
[21] = Growth inhibition of human CWR22Rv1 cells by MTT assay; format: functional, CWR22R; details: 22Rv1; outline: as §3
[22] = tested on: LNCaP; assay: Effect on total eIF4E protein expression in human LNCAP cells at 0.6 uM to 20 uM after 24 hrs by SDS-PAGE and Western blotting method; format: functional, cell-based
[23] = tested on: MCF7; assay: Reduction in peIF4E protein expression in human MCF7 cells at 0.63 uM to 20 uM after 24 hrs by SDS-PAGE and Western blotting method; format: functional, cell-based; outline: as §4
[24] = Growth inhibition of human PC3 cells by MTT assay; format: functional; details: PC-3; outline: as §3
[25] = tested on: MDA-MB-468; assay: Reduction in peIF4E protein expression in human MDA-MB-468 cells at 0.63 uM to 20 uM after 24 hrs by SDS-PAGE and Western blotting method; format: functional, cell-based; outline: as §4
[26] = tested on: MDA-MB-231; assay: Induction of apoptosis in human MDA-MB-231 cells assessed as increase in c-PARP formation at 0.63 uM to 20 uM after 24 hrs by SDS-PAGE and Western blotting method; format: functional, cell-based; outline: as §1
[27] = tested on: MDA-MB-231; assay: Reduction in Mnk1 protein expression in human MDA-MB-231 cells at 0.63 uM to 20 uM after 24 hrs by SDS-PAGE and Western blotting method; format: functional, cell-based; outline: as §1
[28] = Growth inhibition of human SKBR3 cells by MTT assay; format: functional; details: SK-BR-3; outline: as §3
[29] = tested on: MDA-MB-468; assay: Reduction in Mnk1 protein expression in human MDA-MB-468 cells at 0.63 uM to 20 uM after 24 hrs by SDS-PAGE and Western blotting method; format: functional, cell-based; outline: as §1
[30] = tested on: MDA-MB-231; assay: Growth inhibition of human MDA-MB-231 cells by MTT assay; format: functional; outline: as §3
[31] = tested on: MDA-MB-468; assay: Effect on total eIF4E protein expression in human MDA-MB-468 cells at 0.63 uM to 20 uM after 24 hrs by SDS-PAGE and Western blotting method; format: functional, cell-based; outline: as §1
[32] = tested on: MDA-MB-231; assay: Effect on total eIF4E protein expression in human MDA-MB-231 cells at 0.63 uM to 20 uM after 24 hrs by SDS-PAGE and Western blotting method; format: functional, cell-based; outline: as §1
[33] = tested on: LNCaP; assay: Induction of apoptosis in human LNCAP cells assessed as reduction in cyclin D1 levels at 0.6 uM to 20 uM after 24 hrs by SDS-PAGE and Western blotting method; format: functional, cell-based; outline: as §2
[34] = tested on: LNCaP; assay: Reduction in Mnk1 protein expression in human LNCAP cells at 0.6 uM to 20 uM after 24 hrs by SDS-PAGE and Western blotting method; format: functional, cell-based; outline: as §2
[35] = tested on: MCF7; assay: Induction of apoptosis in human MCF7 cells assessed as increase in c-PARP formation at 0.63 uM to 20 uM after 24 hrs by SDS-PAGE and Western blotting method; format: functional, cell-based; outline: as §1

For `CC1=C(/C=C/C(C)=C/C=C/C(C)=C/C(=O)Nc2ccc(F)cc2)C(C)(C)CCC1n1ccnc1` (stereo not drawn), the inhibition in vivo at 20 mg/kg [1] was 97%.

For `CC1=C(/C=C/C(C)=C/C=C/C(C)=C\C(=O)NCc2ccc(O)cc2)C(C)(C)CC=C1c1cccnc1`, the inhibition of growth at 10 µM [2] was at least 40%, the inhibition of growth at 10 µM [3] was at least 40% and the inhibition of growth at 10 µM [4] was at least 40%. It also gave an inhibition of growth at 10 µM [5] of at least 40%.

Work on `COc1cccc(C2=CCC(C)(C)C(/C=C/C(C)=C/C=C/C(C)=C\C(=O)NCc3ccc(O)cc3)=C2C)c1` yielded an inhibition of growth at 10 µM [2] of at least 40%, an inhibition of growth at 10 µM [3] of at least 40% and an inhibition of growth at 10 µM [4] of at least 40%. For the same molecule, the inhibition of growth at 10 µM [5] was at least 40%.

For `CC1=C(/C=C/C(C)=C/C=C/C(C)=C\C(=O)Nc2ccccc2)C(C)(C)CCC1n1ccnc1` (stereo not drawn), the inhibition [6] was “Dose-dependent effect”, the inhibition [7] was “Active” and the inhibition [8] was “Dose-dependent effect”. For the same molecule, the inhibition [9] was “Dose-dependent effect”, the Activity [10] was “inactive” and the inhibition [11] was “Active”. For the same molecule, the Activity [12] was “Active”, the inhibition [13] was “Dose-dependent effect” and the GI50 [14] was 1900 nM. The GI50 [15] was 2690 nM, the inhibition [16] was “Dose-dependent effect” and the inhibition [17] was “Dose-dependent effect”. For the same molecule, the GI50 [18] was 2540 nM, the Activity [19] was “Dose-dependent effect” and the inhibition [20] was “Dose-dependent effect”. The GI50 [21] was 1280 nM, the Activity [22] was “inactive” and the inhibition [23] was “Dose-dependent effect”. The GI50 [24] was 8910 nM, the inhibition [25] was “Dose-dependent effect” and the Activity [26] was “Dose-dependent effect”. For the same molecule, the inhibition [27] was “Dose-dependent effect”, the GI50 [28] was 1730 nM and the inhibition [29] was “Dose-dependent effect”. For the same molecule, the GI50 [30] was 1740 nM, the Activity [31] was “inactive” and the Activity [32] was “inactive”. For the same molecule, the Activity [33] was “Active”, the inhibition [34] was “Dose-dependent effect” and the Activity [35] was “Dose-dependent effect”.

With `COc1cccc(C2=CCC(C)(C)C(/C=C/C(C)=C/C=C/C(C)=C\C(=O)NCCc3ccc(O)cc3)=C2C)c1` the inhibition of growth at 10 µM [2] was at least 40%, the inhibition of growth at 10 µM [3] was at least 40% and the inhibition of growth at 10 µM [4] was at least 40%. The inhibition of growth at 10 µM [5] was at least 40%.
